# RTF Ca sens inh – cardiac RTF calcium desensitization; 0.12% of 340,000 active; P19429+P45379; IANBD-labeled cardiac RTF, Ca2+ fluorescence; inhibition, % at 7.15 µM;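 active = inhibition above the mean inhibition of all tested compounds plus 3 SD, cut at about 17% in these data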;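 note: assay run at fixed EC70 calcium of 1.6 mM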
# DDE Tn7 FP inh – DD(E)-Tn7 binding inhibition, primary FP screen; P02675; FP displacement of FITC-Tn7 peptide from fibrin DD(E); 0% = median of compound wells per plate; inhibition, % at 8.3 µM; 0.13% of 370,000 active; AID 720508;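 active = inhibition above the mean of compounds falling within the control limits plus 3 SD of them, cut at about 14% in these data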;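 note: 0% = plate median of compound wells and 100% = 10 µM Aha-Tn7 peptide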
# Target sequence (P02675 whole entry, looked up): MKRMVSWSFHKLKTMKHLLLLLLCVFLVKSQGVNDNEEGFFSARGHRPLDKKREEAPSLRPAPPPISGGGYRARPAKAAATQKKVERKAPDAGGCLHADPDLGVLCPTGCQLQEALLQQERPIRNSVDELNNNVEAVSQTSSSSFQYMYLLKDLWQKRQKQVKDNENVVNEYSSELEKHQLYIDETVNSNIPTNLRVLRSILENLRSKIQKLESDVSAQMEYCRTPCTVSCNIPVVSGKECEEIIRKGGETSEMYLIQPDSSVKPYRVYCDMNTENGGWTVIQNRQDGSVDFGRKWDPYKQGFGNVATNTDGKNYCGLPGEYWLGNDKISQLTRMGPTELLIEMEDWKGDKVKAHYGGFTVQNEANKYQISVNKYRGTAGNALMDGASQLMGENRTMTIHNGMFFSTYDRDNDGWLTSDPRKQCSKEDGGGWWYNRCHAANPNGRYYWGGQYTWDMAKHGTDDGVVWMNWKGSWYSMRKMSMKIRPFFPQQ
#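 Assay system: Fibrin-DD(E) protein isolated from polymerized human fibrin clots; read-out basis: percent inhibition; medium: Tris/NaCl/CaCl2 buffer, pH 7.8; signal: FP measurement; incubation: 10 min plus 3 h, room temperature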
# RTF Ca sens act – increases calcium sensitivity of human cardiac regulated thin filaments | P19429+P45379 | 0.24% of 340,000 active | activation, % at 7.2 µM | AID 493008 | IANBD-labeled TnC RTF fluorescence at EC20 calcium; 0% EC20 calcium, 100% full calcium;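 active = activation above the mean over all tested compounds plus 3 SD, cut at about 30% in these data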;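 note: rise in fluorescence read as greater calcium sensitivity of cardiac thin filaments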
# Tn6 DDE FP – disrupts Tn6 cyclic peptide binding to fibrin D-Dimer-E complex | P02675 | Fibrin DD(E) TRITC-Tn6 fluorescence polarization displacement | inhibition, % at 8.3 µM | 0.21% of 370,000 active;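 active = inhibition above a per-campaign cutoff: mean of compounds within control limits plus 3 SD, cut at about 15% in these data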;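 note: 0% = median of all compound wells on the plate and 100% = blocking peptide control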
# C-LANA FP – KSHV C-LANA DNA binding inhibition | MBP-C-LANA/FAM-LBS DNA binding, fluorescence polarization | inhibition, % at 9 µM | 0.078% of 340,000 active | AID 504423;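 active = highest replicate inhibition at or above 60% at 9 µM, even if other replicates fall short; inactive = all replicates below 60% inhibition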;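 note: 0% = neutral control wells and 100% = 4 µM acridine orange control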
# Keap1 Nrf2 FP – disrupts human Keap1 binding to Nrf2 peptide | Q14145 | Keap1 Kelch-Nrf2 peptide fluorescence polarization, 1536-well | inhibition, % at 9.4 µM | 0.15% of 340,000 active | AID 504523; in the data active = inhibition above about 12%; inconclusive = no clear call, values can overlap the other calls; inactive = below about 7.3%;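 note: human Keap1 Kelch domain with fluorescein labeled Nrf2 9mer peptide probe; 0% = neutral control wells and 100% = peptide positive control; higher means more block of Keap1 binding to Nrf2 peptide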
# Keap1 Kelch bind – binds and thermally shifts human Keap1 Kelch domain; Keap1 Kelch thermal shift, delta Tm; active compounds read high; shares compounds with Keap1 Nrf2 FP; max delta Tm, degrees C; 8% of 400 active; in the data active = max delta Tm above about 0.48 degrees C
# Dye-only ctr – shifts Sypro Orange melt without protein, a false positive | shares compounds with Keap1 Nrf2 FP | Sypro Orange dye-only thermal melt, no protein, delta Tm; top dose 26 µM | 140 tested, under 10 active | delta Tm, degrees C (test concentration not listed) | AID 651858;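 active = at highest dose tested, delta Tm positive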
# The depositor's hits bear a star; ? = inconclusive; / = no result shown; ! = not confirmed by another sample. This is a sample that favours compounds with a hit; in the whole collection about 0.73% have one here.
SMILES,RTF Ca sens inh,DDE Tn7 FP inh,RTF Ca sens act,Tn6 DDE FP,C-LANA FP,Keap1 Nrf2 FP,Keap1 Kelch bind,others
N#CC1=C(N)Oc2cc(N)ccc2C1c1cccnc1 (centres undefined),-6.8,-7.6,7.2,4.6,-0.3,-9.8,/,
CCC(C)(C)n1nnnc1C(c1cc2ccc(OC)cc2[nH]c1=O)N1CCc2ccccc2C1 (centres undefined),-1.3,3.6,-1.2,1.3,34.5,9.6*,-0.13,Dye-only ctr=-24.5
C=CCn1c(Sc2ncc([N+](=O)[O-])s2)n[nH]c1=O,-3.7,5.9,2.6,-0.9,2.4,18.7*,-0.09,Dye-only ctr=-28.1
O=C(Cc1ccc(S(=O)(=O)N2CCCC2)s1)Nc1nc2c(s1)CCCC2,-14.4,-5.0,5.4,-2.6,10.3,13.1*,-0.08,Dye-only ctr=-29.4
CC(/C=C/c1ccc(N(C)C)cc1)=N\N=C1\NC(=O)CC(C(=O)Nc2ccccc2)S1 (centres undefined),-4.2,-3.2,7.2,-4.9,3.3,-4.7,/,
N#CCC[C@@H]1CC[C@]2(CCCN(C(=O)c3ccco3)C2)O1,/,0.7,/,7.2,/,/,/,
COc1ccc(C(=O)/C=C2\Sc3ccccc3N2C)cc1,/,1.2,/,-4.2,-0.6,-6.9,/,
COc1ccc(CNC(=O)C[C@@H]2C=C[C@@H](NS(=O)(=O)c3cccc(OC)c3)[C@@H](CO)O2)cc1,/,-8.3,/,-1.4,/,/,/,
Nc1ccc2ccc(NS(=O)(=O)N3CCCCC3)cc2c1,/,-0.3,/,-8.9,/,/,/,
Clc1ccc(-c2noc(CN3CCOCC3)n2)cc1,/,-1.2,/,-0.9,/,68.4*,-0.18,Dye-only ctr=-22.5
COC(=O)[C@]12CCCCC=C1N(Cc1ccc(OC)cc1)C(=O)[C@@H]2CC(=O)NCCCCc1ccccc1,/,0.8,/,-6.0,/,/,/,
Cc1ccccc1NC(=O)c1sc(NC(=O)C2CC2)nc1C,-2.5,-2.1,1.7,-3.4,11.9,28.4*,0.01,
CC1CCN(C2=NC(=O)/C(=C/c3cccc(O)c3)S2)CC1,-4.4,5.5,-1.1,-2.4,-1.2,-0.9,/,
O=[N+]([O-])c1ccc(S(=O)(=O)c2ccccc2)nc1,-7.0,1.9,-7.4,-3.1,-0.9,13.5*,-0.08,
CCOC(=O)c1c(=O)n(O)c2ccc(OC)cc2[n+]1[O-],-16.6,-0.2,25.9,1.8,26.5,19.3*,0.01,
CCCCOc1cccc2c(=O)n(CC(=O)Nc3ccc4c(c3)OCCO4)ccc12,/,0.5,/,0.5,/,/,/,
COc1ccc(NS(=O)(=O)c2ccc(Br)cc2)cn1,1.5,0.3,-7.0,-8.9,0.8,-2.0,/,
Cc1c(-n2cc(C(=O)O)c(=O)c3cc(F)c(N4CCCC(O)C4)c(F)c32)c(=O)n(-c2ccccc2)n1C (centres undefined),1.7,-7.6,-2.3,-0.1,-0.5,-1.7,/,
C=CCOc1ccc(CNc2ccc(NC(=O)CC(C)C)cc2)cc1OC,1.2,0.3,-5.0,6.1,0.8,16.9*,-0.12,
CCN(CC)c1ccc(C(=O)O)cc1,10.4,5.5,0.6,3.3,1.1,-3.6,/,
CC(=O)Nc1ccc(C=NNc2ccc([N+](=O)[O-])cc2S(=O)(=O)Nc2ccccc2C(=O)O)cc1,-4.1,-2.0,-9.1,8.2,0.6,-4.4,/,
CC1=CC(=C2N=C(c3ccccc3)OC2=O)C=C(C)O1,-6.1,2.0,1.9,4.0,1.2,17.0*,-0.13,
CC1Cc2cc(/C=C3/SC(N4CCC(C(N)=O)CC4)=NC3=O)ccc2O1 (centres undefined),/,-4.9,/,-0.1,11.3,21.3*,-0.12,
Cc1cc(NC(=O)CSc2nnc(-c3ccncc3)n2C)n(-c2ccccc2)n1,-12.5,-2.3,2.9,-4.2,11.9,14.6*,-0.15,Dye-only ctr=-22.3
O=C(COC(=O)c1cccnc1Cl)Nc1ccc(N2CCCCC2)cc1,-14.5,6.2,2.4,-0.4,/,43.2*,-0.12,Dye-only ctr=-27.5
SMILES,RTF Ca sens inh,DDE Tn7 FP inh,RTF Ca sens act,Tn6 DDE FP,C-LANA FP,Keap1 Nrf2 FP,Keap1 Kelch bind,others
COc1ccccc1N(C)S(=O)(=O)c1ccc(C(=O)NCc2ccccc2CN2CCCC2)cc1,-10.4,5.3,3.0,5.8,29.6,47.2*,-0.19,
O=c1[nH]c2cc(C(F)(F)F)ccc2n1-c1cc(C(F)(F)F)ccc1O,4.2,-7.3,16.4,-4.6,-4.5,15.2*,0.03,
COc1ccc(C(=O)CSc2nnc(-c3cccs3)o2)cc1OC,/,4.7,/,5.0,/,/,/,
O=S(=O)(c1ccccc1)N1N=C(c2cccs2)CC1c1cccc(O)c1 (centres undefined),-4.5,-2.4,4.3,-8.0,-0.9,-5.9,/,
O=[N+]([O-])c1cc([N+](=O)[O-])c2nonc2c1Nc1ccccc1O,0.9,2.7,2.0,6.8,1.0,0.1,/,
O=c1[nH]c2c(s1)C=Nc1ccccc1N2,-100.4,30.2*,78.4*,7.1,54.4,38.2*,-0.04,Dye-only ctr=-20.5
Oc1cc(NCc2ccc(F)cc2)cc2cccnc12,-2.2,-6.3,1.6,-2.0,3.5,4.4,/,
O=C(COC(=O)C(Cc1ccccc1)NC(=O)c1cccs1)NCc1ccccc1 (centres undefined),1.7,2.3,7.2,3.3,-1.4,-5.7,/,
COc1ccc(NC(=O)c2cc(-c3cccs3)on2)c(OC)c1,5.7,-2.3,-4.2,-4.5,-0.2,-0.8,/,
Cc1ccc2cc(CN(CCCO)S(=O)(=O)c3cccc4nsnc34)c(=O)[nH]c2c1C,-6.9,-9.8,6.8,-2.5,-1.5,13.6*,-0.15,Dye-only ctr=-34.2
Cc1cc[n+](-c2[nH]c(=O)sc2/C=N/NC([S-])=Nc2ccccc2)cc1C,-66.1,12.6,50.7*,0.1,47.7,32.1*,0.02,
O=C(OCCN1C(=O)c2cccc3c(N4CCOCC4)ccc(c23)C1=O)c1ccc(Cl)cc1Cl,-267.7,3.5,191.7*,-5.0,62.6*,42.9*,-0.15,Dye-only ctr=-4.88
O=C(Cn1nnc(N2CCCCC2)n1)NN=Cc1ccccc1O,/,2.5,/,1.8,/,/,/,
Cc1ccc(S(=O)(=O)Nc2ccc(O)c3ccccc23)c(C)c1,-6.1,3.3,-2.6,1.3,1.3,12.1*,1.23*,
CCCCCCc1cc2cc(S(=O)(=O)c3ccc(Cl)cc3)c(=O)oc2cc1O,-4.9,-7.9,5.5,3.3,-0.3,-6.5,/,
O=C1CCCc2oc3c(cc(NS(=O)(=O)c4ccc5c6c(cccc46)C(=O)N5)c4ccccc43)c21,-1.8,-1.9,1.8,-17.7,0.1,23.9*,1.59*,
CN(C)Cc1c(O)ccc2cc(-c3nc4ccccc4n3C)c(=O)oc12,-20.6,0.5,12.8,0.5,13.3,2.7,/,
Cn1cccc1/C=C1/SC(=S)N(CC(=O)O)C1=O,-26.9,1.2,19.5,0.0,-20.3,-60.5,/,
